High-throughput results as filed in PubChem.
T cell HTS = modulators of CD8 T cell-vesicle binding, primary screen, mouse 2C CD8+ T cells, flow cytometry; 2C CD8+ T cell-vesicle binding; hits give low values; response (vesicle binding), % at 7 µM; 330,000 tested, 0.068% active;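 active means response, share of CD8 T cells binding vesicles, and their 90th percentile fluorescence all below set limits, cut at about 80% in these data, passing the limit was not always enough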;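 further: values below 100% mean blocked vesicle binding to the CD8+ T cells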
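Also added: QL9-peptide-loaded Drosophila micro-vesicles bearing Ld, ICAM-1 and B7-1; Test system: purified 2C TCR transgenic mouse naive CD8+ T cells; Measured by: cytometric PE anti-B7-1 and Alexa647 anti-CD8 signals after 1% paraformaldehyde fixation; Timing: binding step 1.5 h, 37 °C, antibody labelling 20 min, ice.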
CASP6 VEID inh = human caspase-6 inhibitors, primary screen, biochemical, VEID-R110 fluorescence, single point, set 2; P55212; purified caspase-6, Z-VEID-R110 cleavage fluorescence; inhibition, % at 12.5 µM; 350,000 tested, 0.53% active;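 active means mean inhibition across replicates at least about 35%, with every replicate also reaching that limit, limit read from the data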
Target sequence (P55212 24-179 limits assumed): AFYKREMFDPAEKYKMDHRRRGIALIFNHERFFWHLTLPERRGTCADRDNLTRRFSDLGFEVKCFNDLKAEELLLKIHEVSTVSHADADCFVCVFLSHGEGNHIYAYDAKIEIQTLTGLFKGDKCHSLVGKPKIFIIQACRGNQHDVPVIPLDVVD
Target sequence (P55212 194-293 limits assumed): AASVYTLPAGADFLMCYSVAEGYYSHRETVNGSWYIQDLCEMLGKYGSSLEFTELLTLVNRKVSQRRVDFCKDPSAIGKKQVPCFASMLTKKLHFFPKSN
Myeloid diff 2 = induction of myeloid progenitor differentiation, primary screen, cell-based, flow cytometry, MLPCN library; ER-HoxA9 myeloid progenitors, lysozyme-GFP differentiation; calls only at 10 µM; 360,000 tested, 1% active;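 active means normalized GFP-positive differentiation at or above the plate's own cutoff, the solvent-only control mean plus 3 SD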;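 further: cells exposed to compound for four days before flow analysis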
Vif inh = HIV Vif self-association inhibitors, primary screen, imaging, HEK293T, single point; inhibition, % at 7.49 µM; HEK293T cells, Vif self-association by quenched fluorescence, 24 h; 340,000 tested, 0.35% active; in the data active means inhibition above about 50%, passing the limit was not always enough
Myeloid diff = inducers of myeloid progenitor differentiation, confirmation, cell-based, GFP/Mac1 flow cytometry, cherry pick 01. AID 651706, 2012. 2,300 tested, 2% active. calls only. ER-HoxA9 myeloid progenitors, GFP/Mac1 double-positive flow. shares compounds with Myeloid diff 2;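 active means share of green or green-and-red cells above 9 and 9% in run 1 or 4 and 3% in run 2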
GFP autofluor = flagged as fluorescent in myeloid differentiation counter-screen; 2,300 tested, 7.4% active; shares compounds with Myeloid diff 2; fluorescence response, % (test concentration not listed); ER-HoxA9 myeloid progenitors, no estrogen, GFP autofluorescence flow cytometry; vehicle wells 0%, positive control 100%; AID 651707;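 active means over 5% cells positive for green fluorescent reporter, or over 2% positive for both it and APC stain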
CASP1 counter = human caspase-1 inhibitors, dose response, selectivity assay for caspase-6 inhibitor project, biochemical, Z-YVAD-R110 fluorescence, cherry-pick, set 2 | purified caspase-1, Z-YVAD-R110 cleavage fluorescence | 100 tested, under 10 active | shares compounds with CASP6 VEID inh | activity change, negative = inhibition, % at 35 µM;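 active means compounds lowering fluorescence whose fitted half-maximal concentration is no more than twice their top tested dose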
Target sequence (P29466 whole entry, looked up): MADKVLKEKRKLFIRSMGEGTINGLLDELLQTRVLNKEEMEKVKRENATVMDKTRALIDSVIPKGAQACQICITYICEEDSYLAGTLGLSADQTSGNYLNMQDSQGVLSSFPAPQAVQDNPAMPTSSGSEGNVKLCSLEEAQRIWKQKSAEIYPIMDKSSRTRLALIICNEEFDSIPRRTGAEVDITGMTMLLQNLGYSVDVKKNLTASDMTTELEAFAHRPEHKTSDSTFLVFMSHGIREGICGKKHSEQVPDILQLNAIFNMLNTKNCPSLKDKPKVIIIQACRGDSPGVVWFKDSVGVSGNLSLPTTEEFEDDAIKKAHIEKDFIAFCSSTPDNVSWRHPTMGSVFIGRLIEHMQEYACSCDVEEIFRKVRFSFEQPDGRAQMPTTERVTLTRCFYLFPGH
Each line names hits and unclear results; the compound was inactive in the other large screens (follow-up assays come after a bar, where shown). In the library only some 1.4% were active in any assay of this set; here they are far more common.

N#Cc1ccc(-c2csc(NC(=O)/C=C/c3cccs3)n2)cc1	Myeloid diff 2 active (no result: CASP6 VEID inh) | Myeloid diff inactive | GFP autofluor inactive
CCN=C1S/C(=C\c2ccc(-c3cccc(C(=O)O)c3)o2)C(=O)N1CC	none (no result: CASP6 VEID inh)
COc1ccc(C(=O)COC(=O)c2cnc(C)cn2)cc1OC	none | Myeloid diff inactive | GFP autofluor inactive
CC1Cc2nc(SCC(=O)NCc3ccccc3)n(Cc3ccccc3)c(=O)c2S1 (centres undefined)	none
CC1Cc2nc(SCC(=O)Nc3ccc4c(c3)OCO4)n(CCc3ccccc3)c(=O)c2S1 (centres undefined)	none
CCOC(=O)c1ccc(-c2ccc(N3C(c4ccsc4)=Cc4ccc(F)cc4C3c3c[nH]c4ccc(C#N)cc34)cc2)cc1F (centres undefined)	none (no result: T cell HTS, Vif inh)
Cc1ccn2c(Nc3ccc4c(c3)OCO4)c(-c3ccccn3)nc2c1	none
CCS(=O)(=O)Nc1ccc2c(c1)C(=O)N(C)[C@H]1CC[C@H](CC(=O)OC)O[C@@H]1CO2	none (no result: T cell HTS, Myeloid diff 2, Vif inh)
COc1cccc(C2CC(c3ccccc3)=NN2S(=O)(=O)c2ccc(C)cc2)c1OC (centres undefined)	Myeloid diff 2 active | Myeloid diff inactive | GFP autofluor 92.7
Cc1ccc(S(=O)c2ccc([N+](=O)[O-])c3nonc23)cc1 (centres undefined)	CASP6 VEID inh 91.5 (no result: T cell HTS) | CASP1 counter inactive
COc1ccc(C2=Nc3ccccc3N(C(=O)c3ccc(C(F)(F)F)cc3)C2C(=O)Nc2c(C)cccc2C)cc1 (centres undefined)	none (no result: T cell HTS, Vif inh) | Myeloid diff inactive | GFP autofluor inactive
COc1cc(/C=C/C(=O)N2CCCC=CC2=O)cc(OC)c1OC	none (no result: T cell HTS, Myeloid diff 2, Vif inh)
O=c1[nH]c(Nc2ccccc2Cl)cc2ccccc12	CASP6 VEID inh 87.6 | CASP1 counter inactive
C[C@]1(C(=O)NCCCNc2ncc(C(F)(F)F)cc2Cl)C=C[C@@H](Cc2ccccc2)N1C(=O)c1ccccc1	none (no result: T cell HTS, CASP6 VEID inh) | Myeloid diff inactive | GFP autofluor inactive
COc1ccccc1N1C(=O)c2cccnc2C1=O	none
O=C(Nc1ccccc1)N1CC(=O)N2[C@@H](CO)[C@H](c3ccc(C#CC4CC4)cc3)[C@@H]2C1	none (no result: T cell HTS, Myeloid diff 2, Vif inh)
Cc1ccc(S(=O)(=O)N2CCCCC2CCNC(=O)C(=O)NCc2cccnc2)cc1 (centres undefined)	Myeloid diff 2 active | Myeloid diff inactive | GFP autofluor inactive
CNC[C@H]1Oc2cc(-c3cncnc3)ccc2S(=O)(=O)N([C@H](C)CO)C[C@@H]1C	none (no result: T cell HTS, Myeloid diff 2, Vif inh)
COc1ccc(N=C2S/C(=C\c3ccc(N4CCOCC4)o3)C(=O)N2CCc2c[nH]c3ccccc23)cc1	Myeloid diff 2 inconclusive (no result: CASP6 VEID inh)
Cc1cc(N2CCN(C(c3ccnc4ccccc34)c3nnnn3-c3c(C)cccc3C)CC2)c2ccccc2n1 (centres undefined)	none (no result: T cell HTS, Vif inh) | Myeloid diff inactive | GFP autofluor inactive
O=C(NCC1CCCCC1)[C@@H]1[C@@H](CO)[C@@H]2Cn3c(ccc(-c4ccccc4F)c3=O)[C@H]1N2	none (no result: T cell HTS, Myeloid diff 2, Vif inh)
CCC(=O)NCCCNc1nc2c(C)cccc2cc1C#N	none
CSc1ncc(C(=O)O)c(C)n1	none
O=C(CSc1nc(COc2ccccc2)nc2ccccc12)NC1CCCC1	none
Cn1cccc1-c1nc2ccc(NC(=O)c3ccco3)cc2[nH]1	none (no result: CASP6 VEID inh)
CC(C)NC(=O)N(C)C[C@@H]1Oc2c(NS(C)(=O)=O)cccc2C(=O)N([C@H](C)CO)C[C@@H]1C	none (no result: T cell HTS, Myeloid diff 2, Vif inh)
COCCn1c(SCc2cccc([N+](=O)[O-])c2)nc2ccccc2c1=O	none
COc1cccc(-c2ccc([C@H]3[C@H]4CN(C(=O)C5CCCCC5)CC(=O)N4[C@H]3CO)cc2)c1	none (no result: T cell HTS, Myeloid diff 2, Vif inh)
Cn1c2ccccc2c(=O)c2ccc(NCc3ccc4c(c3)OCO4)cc21	Myeloid diff 2 active (no result: T cell HTS, Vif inh) | Myeloid diff inactive | GFP autofluor inactive
CCC(=O)Nc1ccc2c(c1)C(=O)N(C)[C@H]1CC[C@H](CC(=O)NCc3ccccc3)O[C@H]1CO2	none (no result: T cell HTS, Myeloid diff 2, Vif inh)
Cc1oc2c(cc(NS(=O)(=O)c3ccc(C(C)C)cc3)c3ccccc32)c1C(=O)O	CASP6 VEID inh 39.4 | CASP1 counter inactive
CCCC1=[N+](CC(=O)c2ccccc2)CCn2c(C)ccc21	Myeloid diff 2 active (no result: CASP6 VEID inh) | Myeloid diff inactive | GFP autofluor inactive
O=C(O)/C(=C\c1ccc(Cl)c([N+](=O)[O-])c1)c1ccc(S(=O)(=O)N2CCCC2)s1	CASP6 VEID inh 69.6 | CASP1 counter inactive
Cc1cccc(-c2ccc([C@H]3[C@H](CO)N4C(=O)CN(C(=O)Cc5ccccn5)C[C@@H]34)cc2)c1	none (no result: T cell HTS, Myeloid diff 2, Vif inh)
C=CCn1c(O)c(C2=c3ccccc3=NC2=O)c2ccccc21	none (no result: Myeloid diff 2)
COc1ccc2c3c([nH]c2c1)[C@@H](CO)N(C(=O)C1CCC1)CC31CCN(C(=O)c2ccccn2)CC1	none (no result: T cell HTS, Myeloid diff 2, Vif inh)
Cc1ccc(Nc2c(-c3ccccn3)nc3cc(C)ccn23)cc1	none | Myeloid diff inactive | GFP autofluor inactive
O=C(C[C@@H]1C[C@H]2c3cc(NC(=O)NC4CCCCC4)ccc3O[C@H]2[C@H](CO)O1)NCc1ccccn1	CASP6 VEID inh 74.9 (no result: T cell HTS, Myeloid diff 2, Vif inh) | CASP1 counter inactive
Cc1ccsc1CN(C)CC(=O)NCC(=O)Nc1ccc(F)c(F)c1F	Myeloid diff 2 active | Myeloid diff inactive | GFP autofluor inactive
COc1ccccc1NC(=S)N(Cc1ccco1)Cc1cc2cc(C)cc(C)c2[nH]c1=O	none | Myeloid diff inactive | GFP autofluor inactive
COc1cc(NC(C)CCCNC(C)C)c2ncccc2c1OC (centres undefined)	CASP6 VEID inh 37.5 (no result: T cell HTS) | CASP1 counter inactive
Cc1ccc(Cl)cc1N1CCN(C(=O)C2CCC(=O)N(C3CCCCCC3)C2)CC1 (centres undefined)	Myeloid diff 2 active | Myeloid diff inactive | GFP autofluor inactive
O=c1[nH]c(Nc2ccc(F)cc2)cc2ccccc12	CASP6 VEID inh 99.5 | CASP1 counter inactive
Cc1c(NC(=O)C(C)OC(=O)c2ccc([N+](=O)[O-])s2)c(=O)n(-c2ccccc2)n1C (centres undefined)	CASP6 VEID inh 93.5 | CASP1 counter inactive
C[n+]1c(/C=C/c2ccc3c(c2)OCO3)ccc2ccccc21	none | Myeloid diff active | GFP autofluor inactive
CCC(=O)N1CC2(CN(Cc3ccncc3)C2)c2c(n(C)c3cc(OC)ccc23)[C@@H]1CO	none (no result: T cell HTS, Myeloid diff 2, Vif inh)
O=C(O)C1C2C=CC(C2)C1C(=O)OC1CC2CCC1C2 (centres undefined)	Myeloid diff 2 active (no result: CASP6 VEID inh) | Myeloid diff inactive | GFP autofluor inactive
